Measured values as given in ChEMBL document CHEMBL4689842, “EUbOPEN Chemogenomics Library wave 1” (2021).

Columns and labels:
Format in all cases: toxicity, cell-based
Fibroblast = assay: Multiplex assay against human fibroblast
Procedure, shortened: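 Compound was added to live cells that had been stained at seeding with Hoechst33342, BioTracker Green Microtubule Cytoskeleton Dye, MitoTracker Red and Annexin V Alexa Fluor 680, and imaging followed on a CQ1 microscope at 37°C and 5% CO2. CellPathfinder machine-learning gating divided cells into Hoechst high-intensity objects or normal cells, normal cells into healthy, pyknosed or fragmented nuclei, and pyknosed cells into mitotic or apoptotic. Tubulin, mitochondrial-mass and membrane-permeability phenotypes are per cents of healthy-nucleus cells.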

HEK-293T = assay: Incucyte cell viability with HEK293T; conditions: human, 10 µM, compound concentration 10 uM; note: filed as whole numbers so only -1 and 0 and 1 occur
U2OS = assay: Incucyte cell viability with U2OS; conditions: human, 10 µM, compound concentration 10 uM; note: filed as whole numbers so only -1 and 0 and 1 occur
[1] = 12 h, 1 µM, compound concentration 1 uM, replicate 1
[2] = 12 h, 1 µM, compound concentration 1 uM, replicate 2
[3] = 12 h, 10 µM, compound concentration 10 uM, replicate 1
[4] = 12 h, 10 µM, compound concentration 10 uM, replicate 2
[5] = 24 h, 1 µM, compound concentration 1 uM, replicate 1
[6] = 24 h, 1 µM, compound concentration 1 uM, replicate 2
[7] = 24 h, 10 µM, compound concentration 10 uM, replicate 1
[8] = 24 h, 10 µM, compound concentration 10 uM, replicate 2
[9] = 0 h, replicate number 1, timepoint 0 hours
[10] = 6 h, replicate number 1, timepoint 6 hours
[11] = 12 h, replicate number 1, timepoint 12 hours
[12] = 18 h, replicate number 1, timepoint 18 hours
[13] = 24 h, replicate number 1, timepoint 24 hours

## CCOC(=O)CCNc1cc(N2CCc3ccccc3CC2)nc(-c2ccccn2)n1
Fibroblast; [1]
  Population Apoptotic (%): 89%
  Population Fragmented Nuclei (%): 22%
  Population Healthy Nuclei (%): 60%
  Population Hoechst High Intensity Objects (%): 16%
  Population Membrane Permeable-Phenotype (%): 8%
  Population Mitochondria Different-Phenotype (%): 4%
  Population Mitotic Cells (%): 10%
  Population Normal (%): 83%
  Population Pyknosed Nuclei (%): 16%
  Population Tubulin-Different-Phenotype (%): 5%
  Total Cell Count: 214
Fibroblast; [2]
  Population Apoptotic (%): 100%
  Population Fragmented Nuclei (%): 47%
  Population Healthy Nuclei (%): 42%
  Population Hoechst High Intensity Objects (%): 33%
  Population Membrane Permeable-Phenotype (%): 0%
  Population Mitochondria Different-Phenotype (%): 11%
  Population Mitotic Cells (%): 0%
  Population Normal (%): 66%
  Population Pyknosed Nuclei (%): 9%
  Population Tubulin-Different-Phenotype (%): 11%
  Total Cell Count: 63
Fibroblast; [3]
  Population Apoptotic (%): 68%
  Population Fragmented Nuclei (%): 29%
  Population Healthy Nuclei (%): 50%
  Population Hoechst High Intensity Objects (%): 17%
  Population Membrane Permeable-Phenotype (%): 10%
  Population Mitotic Cells (%): 31%
  Population Normal (%): 82%
  Population Pyknosed Nuclei (%): 20%
  Population Tubulin-Different-Phenotype (%): 13%
  Total Cell Count: 175
Fibroblast; [4]
  Population Apoptotic (%): 66%
  Population Fragmented Nuclei (%): 57%
  Population Healthy Nuclei (%): 35%
  Population Hoechst High Intensity Objects (%): 40%
  Population Membrane Permeable-Phenotype (%): 33%
  Population Mitochondria Different-Phenotype (%): 6%
  Population Mitotic Cells (%): 33%
  Population Normal (%): 60%
  Population Pyknosed Nuclei (%): 7%
  Population Tubulin-Different-Phenotype (%): 73%
  Total Cell Count: 70
Fibroblast; [5]
  Population Apoptotic (%): 76%
  Population Fragmented Nuclei (%): 23%
  Population Healthy Nuclei (%): 63%
  Population Hoechst High Intensity Objects (%): 12%
  Population Membrane Permeable-Phenotype (%): 11%
  Population Mitochondria Different-Phenotype (%): 1%
  Population Mitotic Cells (%): 23%
  Population Normal (%): 87%
  Population Pyknosed Nuclei (%): 13%
  Population Tubulin-Different-Phenotype (%): 1%
  Total Cell Count: 225
Fibroblast; [6]
  Population Apoptotic (%): 100%
  Population Fragmented Nuclei (%): 60%
  Population Healthy Nuclei (%): 34%
  Population Hoechst High Intensity Objects (%): 26%
  Population Membrane Permeable-Phenotype (%): 0%
  Population Mitochondria Different-Phenotype (%): 14%
  Population Mitotic Cells (%): 0%
  Population Normal (%): 73%
  Population Pyknosed Nuclei (%): 4%
  Population Tubulin-Different-Phenotype (%): 14%
  Total Cell Count: 56
Fibroblast; [7]
  Population Apoptotic (%): 82%
  Population Fragmented Nuclei (%): 34%
  Population Healthy Nuclei (%): 50%
  Population Hoechst High Intensity Objects (%): 15%
  Population Membrane Permeable-Phenotype (%): 6%
  Population Mitochondria Different-Phenotype (%): 6%
  Population Mitotic Cells (%): 17%
  Population Normal (%): 84%
  Population Pyknosed Nuclei (%): 15%
  Population Tubulin-Different-Phenotype (%): 7%
  Total Cell Count: 180
Fibroblast; [8]
  Population Apoptotic (%): 100%
  Population Fragmented Nuclei (%): 53%
  Population Healthy Nuclei (%): 41%
  Population Hoechst High Intensity Objects (%): 33%
  Population Membrane Permeable-Phenotype (%): 11%
  Population Mitochondria Different-Phenotype (%): 11%
  Population Mitotic Cells (%): 0%
  Population Normal (%): 66%
  Population Pyknosed Nuclei (%): 4%
  Population Tubulin-Different-Phenotype (%): 41%
  Total Cell Count: 62
HEK-293T; [9]
  Growth Rate: 1
HEK-293T; [10]
  Growth Rate: 0
HEK-293T; [11]
  Growth Rate: 0
HEK-293T; [12]
  Growth Rate: 0
HEK-293T; [13]
  Growth Rate: 0
U2OS; [9]
  Growth Rate: 0
U2OS; 0 h, replicate number 2, timepoint 0 hours
  Growth Rate: 1
U2OS; [10]
  Growth Rate: 0
U2OS; [11]
  Growth Rate: 0
U2OS; [12]
  Growth Rate: 0
U2OS; [13]
  Growth Rate: 0
